The subject of this experiment is human platelets, SFLLRN-induced actin polymerization, FITC-phalloidin flow. The experiment is described as follows: blockers of PAR1 peptide-driven F-actin formation – cell-based, FITC-phalloidin flow cytometry, human platelets, selectivity assay for platelet granule secretion inhibitor project, late-stage follow-up (AID 2655). Conditions: at 10 µM; hits give high values. The gist of the method: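 material = Gel-filtered platelets | also added = SFLLRN at 5 µM, or no SFLLRN | compound = single 10 µM compound dose, 0.3% DMSO vehicle | times = 20 min compound, 15 min SFLLRN, 37 °C | technique = FITC-phalloidin flow cytometry in fixed, permeabilized platelets | control set = 0.3% DMSO vehicle samples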

By inhibition is commonly meant the relative decrease from the control value, in per cent. For the compound `O=C(Nc1cccc(NC(=O)c2ccccc2Cl)c1)c1ccco1`, the inhibition was 71.4%.

As for `CCCC(=O)Nc1cccc(NC(=O)c2ccccc2Br)c1`, the inhibition was 80.4%.

For the origin of these results see PubChem BioAssay AID2655 (Broad Institute, 2010).
